One may read the IC50 as the point on the concentration scale where inhibition reaches its midpoint. As usually defined, the inhibition is the change of the read-out against control, counted positive when it falls.

The record followed here is ChEMBL document CHEMBL4622987, “Folate Receptor Targeting and Cathepsin B-Sensitive Drug Delivery System for Selective Cancer Cell Death and Imaging” (ACS Med Chem Lett, 2020).

Data set [1] has as its target T1, Cathepsin B (Homo sapiens, UniProt P07858). Briefly: Prodrug release assessed as cathepsin B (unknown origin)-mediated cleavage of parent compound by measuring retention time of folic acid linked-glycyl-hydroxypehylalanine by RP-HPLC analysis/mass spectrometry. Format: ADME. In outline:
(§1)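 The cathepsin B digest of the conjugate was analysed by analytical RP-HPLC with mass spectrometry. Cleavage products were assigned from their retention times and [M+H]+ or [M+Na]+ ions.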

Data set [2] in a line: Drug uptake in folate receptor negative human 16HBE cells assessed as accumulation of compound at 5 uM incubated for 24 hrs by Hoechst 33342 staining based confocal microscopy. As to conditions: 16hbe14o-; call rule not given here. It counts as ADME, cell-based. In outline:
(§2)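 Cells were incubated with 5 μM conjugate for 24 h. Nuclei were counterstained with Hoechst 33342 (1 μg/mL). Cellular fluorescence and its localisation were imaged by confocal microscopy.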

Data set [3] can be described thus: Retention time of the compound by RP-HPLC analysis/mass spectrometry. Format: physicochemical.
In data set [4] the target is T1, Cathepsin B. Kind of data set: Prodrug release in FR-overexpressing human SKHEP1 cells assessed as cathepsin B-mediated 7-ethyl-10-hydroxycamptothecin accumulation in nucleus at 5 uM preincubated with cathepsin B inhibitor CA-074 Me for 24 hrs followed by compound treatment for 24 hrs by Hoechst 33342 staining based confocal microscopy. It counts as ADME, cell-based. To be noted: sk-hep1, 24 h. Summed up:
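SK-Hep-1 cells were pretreated with 20 μM CA-074 Me (cathepsin B inhibitor) for 24 h, then given 5 μM conjugate for 24 h. Nuclei were stained with Hoechst 33342 (1 μg/mL), and cells were imaged by confocal microscopy.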

Data set [5] deals with T1, Cathepsin B. Briefly: Prodrug release in FR-overexpressing human SKHEP1 cells assessed as cathepsin B-mediated 7-ethyl-10-hydroxycamptothecin accumulation in nucleus at 5 uM preincubated with folic acid for 1 hr followed by compound treatment for 24 hrs by Hoechst 33342 staining based confocal microscopy. Format: ADME, cell-based. As to conditions: sk-hep1, 24 h. Summed up: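 SK-Hep-1 cells were pre-exposed to 3 mM free folic acid for 1 h to block the folate receptor, then given 5 μM conjugate for 24 h. Hoechst 33342 (1 μg/mL) was used as the nuclear stain, with confocal microscopy read-out.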

A further data set deals with HeLa. Kind of data set: Cytotoxicity against FR-positive human HeLa cells assessed as reduction in cell viability measured after 72 hrs by MTT assay. Format: functional, cell-based. Summed up:
(§3)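 Cancer or normal human cells were exposed to a range of concentrations for 72 h. Viability was read by MTT assay. IC50 was derived from the concentration–response curves, and percent viability loss was taken at 20 μM.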
On the technique in general: Tetrazolium dyes change colour on reduction, which living cells bring about.

The target in data set [6] is T1, Cathepsin B. Kind of data set: Prodrug release in FR-overexpressing human SKHEP1 cells assessed as cathepsin B-mediated 7-ethyl-10-hydroxycamptothecin accumulation in nucleus at 5 uM incubated for 24 hrs by Hoechst 33342 staining based confocal microscopy. Format: ADME, cell-based. To be noted: sk-hep1, 24 h. In outline: as §2
In data set [7] the target is T1, Cathepsin B. Kind of data set: Prodrug release assessed as cathepsin B (unknown origin)-mediated cleavage of parent compound by measuring retention time of cyclic dipeptide matography-mass spectrometry. Format: ADME.
For data set [8], the target named is T1, Cathepsin B. Briefly: Prodrug release assessed as cathepsin B (unknown origin)-mediated cleavage of GFLG peptide of parent compound by measuring retention time of 7-ethyl-10-hydroxycamptothecin by RP-HPLC analysis/mass spectrometry. It counts as ADME. Summed up:
as §1

The next data set relates to SiHa. Briefly: Cytotoxicity against FR-positive human SiHa cells assessed as reduction in cell viability measured after 72 hrs by MTT assay. It counts as functional, cell-based. In outline:
as §3

The next data set has as its system SK-HEP1. Kind of data set: Cytotoxicity against FR-positive human SKHEP1 cells assessed as reduction in cell viability measured after 72 hrs by MTT assay. Format: functional, cell-based. As to conditions: SK-HEP1, 72 h. In outline:
as §3

Data set [9] in a line: Cytotoxicity against human 16HBE cells assessed as reduction in cell viability at 20 uM measured after 72 hrs by MTT assay relative to control. It counts as cell-based. To be noted: 16HBE (16HBE14o-) cells, read-out: INH. In outline: as §3
In data set [10] the test system is A549. Kind of data set: Cytotoxicity against FR-negative human A549 cells assessed as reduction in cell viability at 20 uM measured after 72 hrs by MTT assay relative to control. Format: functional. As to conditions: A549, 72 h. In outline:
as §3

Data set [11] in a line: Drug uptake in folate receptor negative human A549 cells assessed as accumulation of compound in lysosomes by measuring fluorescence intensity at 5 uM incubated for 24 hrs by Hoechst 33342 staining based confocal microscopy. It counts as ADME, cell-based. As to conditions: a549, 24 h. In outline:
as §2

For data set [12], the target named is T1, Cathepsin B. Briefly: Prodrug release assessed as cathepsin B (unknown origin)-mediated cleavage of GFLG peptide of parent compound by measuring formation of 7-ethyl-10-hydroxycamptothecin at 37 degreeC by fluorescence spectroscopy. It counts as ADME. In outline:
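The conjugate was incubated with cathepsin B at 37 °C, alongside an enzyme-free control. Release of free SN38 was followed as the rise in fluorescence over time (λex 365 nm, λem 540 nm).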

Data set [13] has as its target T1, Cathepsin B. Briefly: Prodrug release assessed as cathepsin B (unknown origin)-mediated cleavage of GFLG peptide of parent compound by measuring formation of 7-ethyl-10-hydroxycamptothecin at 37 degreeC in presence of cathepsin B inhibitor CA-074 Me by fluorescence spectroscopy. Format: ADME.
The subject of another data set is 16HBE14o-. Briefly: Cytotoxicity against human 16HBE cells assessed as reduction in cell viability measured after 72 hrs by MTT assay. Format: cell-based.
The subject of data set [14] is A549. Briefly: Cytotoxicity against FR-negative human A549 cells assessed as reduction in cell viability measured after 72 hrs by MTT assay. It counts as functional, cell-based. As to conditions: A549, 72 h.

As for `CCc1c2c(nc3ccc(OCc4ccc(NC(=O)CNC(=O)[C@H](CC(C)C)NC(=O)[C@H](Cc5ccccc5)NC(=O)CNC(=O)COCCOCCOCCOCc5cn(CCOCCOCCOCCNC(=O)CC[C@H](NC(=O)c6ccc(NCc7cnc8nc(N)[nH]c(=O)c8n7)cc6)C(=O)O)nn5)cc4)cc13)-c1cc3c(c(=O)n1C2)COC(=O)[C@]3(O)CC`, the Retention_time was found to be 21.4 min at Cathepsin B [1], 26.4 min in data set [3], 34 min on Cathepsin B [7] and 23.6 min on Cathepsin B [8]. Moreover, the Drug uptake result in data set [2] and in [11] was “Not Active” throughout. Besides, the Drug metabolism entry is “Metabolite_Notdetected” at Cathepsin B [4]; “Metabolite_Notdetected” at Cathepsin B [5]; “Metabolite_Detected” at Cathepsin B [6]; “Metabolite_Detected” at Cathepsin B [12]; “Metabolite_Notdetected” on Cathepsin B [13]. For the same compound, the IC50 in the data set on HeLa, in the data set on SiHa and in the data set on SK-HEP1 was 2000 to 3000 nM in each case. The cytotoxicity at 72 h, 20 µM in data set [9] was determined as 24%. Moreover, the inhibition at 20 µM in the data set on A549 [10] was 51%.

As for `CCc1c2c(nc3ccc(O)cc13)-c1cc3c(c(=O)n1C2)COC(=O)[C@]3(O)CC` [7-ETHYL-10-HYDROXYCAMPTOTHECIN], the half-inhibitory concentration (IC50) in the data set with HeLa, in the data set with 16HBE14o-, in the data set with SiHa, in the data set on SK-HEP1 and in the data set with A549 [14] was 300 to 1000 nM each time.
